# Activity calls are given as the source filed them. The calls are words filed in the database; no cut-off is given here.
# Legend:
# [1] = test system: Rattus norvegicus; assay: Ulcerogenicity in Sprague-Dawley rat assessed as gastric lesions at 444 umol/kg, po; type: toxicity, organism-based, Stomach; conditions: in vivo
# Procedure, shortened: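 Rats were fasted overnight and dosed orally with compound in 0.5% methylcellulose plus Tween 80. Stomachs were examined for gastric lesions by the Brodie and Hansen method. Lesion incidence counted animals with a lesion of 1 mm or longer, expressed relative to plain aspirin.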
# [2] = test system: Plasma; assay: Prodrug conversion in rat plasma assessed as salicylate level at 594 umol/kg, po measured after 15 mins; type: ADME, organism-based; conditions: in vivo, 0.25 h
# Procedure, shortened: (§1)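 Rats were dosed orally, with the glyceride given as an emulsion. Plasma salicylate was followed from 15 min to 24 h after dosing and reported as mean levels. Absorption was estimated by comparing mean areas under the plasma salicylate curves with those after aspirin.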
# [3] = test system: Plasma; assay: Prodrug conversion in rat plasma assessed as salicylate level at 594 umol/kg, po measured after 24 hrs; type: ADME, organism-based; conditions: in vivo; procedure, shortened: as §1
# [4] = test system: Rattus norvegicus; assay: Antiinflammatory activity in Sprague-Dawley rat assessed as inhibition of carrageenin-induced hind paw swelling at 444 umol/kg, po administered 2 hrs prior to carrageenin challenge measured after 3 hrs by volumetric transducer analysis relative to aspirin; type: functional
# Procedure, shortened: (§2)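 Male Sprague-Dawley rats (170-200 g) were fasted overnight with water ad libitum. Compounds were suspended in 0.5% (w/v) methylcellulose with a drop of Tween 80 and given orally 2 h before a subplantar injection of 0.1 mL of 1.5% carrageenin. Paw volume was read before and 3 h after injection by immersion in a mercury vessel linked to a volumetric transducer and polygraph.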
# [5] = test system: Plasma; assay: Prodrug conversion in rat plasma assessed as salicylate level at 1192 umol/kg, po administered as emulsified solution measured after 1 to 6 hrs; type: ADME, organism-based; conditions: in vivo; procedure, shortened: as §1
# [6] = test system: Plasma; assay: Prodrug conversion in rat plasma assessed as salicylate level at 1192 umol/kg, po administered as emulsified solution measured after 24 hrs; type: ADME, organism-based; conditions: in vivo; procedure, shortened: as §1
# [7] = test system: Rattus norvegicus; assay: Antipyretic activity against yeast-induced fever in rat assessed as delay in onset of activity at 1068 umol/kg, po relative to aspirin; type: functional, organism-based
# [8] = test system: Rattus norvegicus; assay: Antipyretic activity against yeast-induced fever in rat assessed as prolonged duration of action at 1068 umol/kg, po relative to aspirin; type: functional, organism-based
# [9] = Drug absorption in rat at 1192 umol/kg, po administered as emulsified solution; type: ADME, organism-based; conditions: in vivo, read-out: Drug absorption; procedure, shortened: as §1
# [10] = test system: Rattus norvegicus; assay: Antiinflammatory activity in Sprague-Dawley rat assessed as inhibition of carrageenin-induced hind paw swelling at 394 umol/kg, po administered 2 hrs prior to carrageenin challenge measured after 3 hrs by volumetric transducer analysis relative to aspirin; type: functional; procedure, shortened: as §2
# [11] = test system: Rattus norvegicus; assay: Antiinflammatory activity in Sprague-Dawley rat assessed as inhibition of carrageenin-induced hind paw swelling at 273 umol/kg, po administered 2 hrs prior to carrageenin challenge measured after 3 hrs by volumetric transducer analysis relative to aspirin; type: functional; procedure, shortened: as §2
# [12] = test system: Rattus norvegicus; assay: Antiinflammatory activity in Sprague-Dawley rat assessed as inhibition of carrageenin-induced hind paw swelling at 323 umol/kg, po administered 2 hrs prior to carrageenin challenge measured after 3 hrs by volumetric transducer analysis relative to aspirin; type: functional; procedure, shortened: as §2
structure (smiles),measurement,setting,value
CC(=O)Oc1ccccc1C(=O)O [ASPIRIN],Activity,[1],Toxic
same,Drug metabolism,[2],196 µg/mL
same,Drug metabolism,[3],24 µg/mL
CCCCCCCCCC(=O)OCC(COC(=O)CCCCCCCCC)OC(=O)c1ccccc1OC(C)=O,inhibition in vivo at 444 µmol/kg,[4],80%
same,Activity,[1],Non-toxic
same,Drug metabolism,[5],219 µg/mL
same,Drug metabolism,[6],61 µg/mL
same,Activity,[7],Active
same,Activity,[8],Active
same,Fa,[9],100%
CCCC(=O)OCC(COC(=O)CCC)OC(=O)c1ccccc1OC(C)=O,inhibition in vivo at 444 µmol/kg,[4],92%
same,Activity,[1],Non-toxic
CC(=O)OCC(COC(C)=O)OC(=O)c1ccccc1OC(C)=O,inhibition in vivo at 444 µmol/kg,[4],48%
same,Activity,[1],Toxic
CCCCCCCC(=O)OCC(COC(=O)CCCCCCC)OC(=O)c1ccccc1OC(C)=O,inhibition in vivo at 394 µmol/kg,[10],60%
CCCCCCCCCCCCCCCC(=O)OCC(COC(=O)CCCCCCCCCCCCCCC)OC(=O)c1ccccc1OC(C)=O,inhibition in vivo at 273 µmol/kg,[11],12%
CCCCCCCCCCCC(=O)OCC(COC(=O)CCCCCCCCCCC)OC(=O)c1ccccc1OC(C)=O,inhibition in vivo at 323 µmol/kg,[12],44%
